Experimental data from different studies.
Lines come from different studies, so protocols differ.
SLC6A3: Sodium-dependent dopamine transporter (SLC6A3, Homo sapiens, UniProt Q01959)
USP51: Ubiquitin carboxyl-terminal hydrolase 51 (USP51, Homo sapiens, UniProt Q70EK9)
CA12: Carbonic anhydrase 12 (CA12, Homo sapiens, UniProt O43570)
DRD3: D(3) dopamine receptor (DRD3, Homo sapiens, UniProt P35462)
Lyn: Tyrosine-protein kinase Lyn (Lyn, Mus musculus, UniProt P25911)

Structure (SMILES) | target | test | system | conditions | inhibition
Clc1ccc(C(c2ccccc2)c2nnnn2CCCN2CCC(Cc3ccccc3)CC2)cc1 (stereo not shown) | SLC6A3 | transporter uptake, inhibitor | HEK293 | 1 µM | 93.8%
COc1cc2c(cc1OC)-c1cc3ccc(OC)c(OC)c3c[n+]1CC2 | USP51 | enzyme activity, inhibitor | – | 5 µM | 51%
CN(C)C1CCN(CC#Cc2nn(C3CCCC3)c3nc(NCc4ccccc4)ncc23)C1 (stereo not shown) | Calcium/calmodulin-dependent protein kinase type IV (CAMK4, Homo sapiens, UniProt Q16566) | enzyme activity, inhibitor, FRET | – | 10 µM | 23%
CC(C)=CCC[C@](C)(O)[C@H]1CC[C@]2(C)[C@@H]1[C@H](O)C[C@@H]1[C@@]3(C)CC[C@H](O[C@@H]4O[C@H](CO)[C@@H](O)[C@H](O)[C@H]4O[C@@H]4O[C@H](CO)[C@@H](O)[C@H](O)[C@H]4O)C(C)(C)[C@@H]3CC[C@]12C | USP51 | enzyme activity, inhibitor | – | 5 µM | 0%
Clc1ccc(C(c2ccccc2)c2nnnn2CCCN2CCC(CCc3ccccc3)CC2)cc1 (stereo not shown) | SLC6A3 | transporter uptake, inhibitor | HEK293 | 1 µM | 78.4%
O=C(c1ccc(F)cc1)N(Cc1ccccc1)C1CCCCC1 | Sodium- and chloride-dependent GABA transporter 1 (Slc6a1, Rattus norvegicus, UniProt P23978) | transporter uptake | – | 10 µM | 4%
CCOC(=O)C1CSc2[nH]c(=O)sc2C1c1cn(-c2ccccc2)nc1-c1ccccc1 (stereo not shown) | CA12 | enzyme activity, inhibitor, absorbance | – | 1 µM | 46.7%
Clc1ccc(C(c2ccc(Cl)cc2)c2nnnn2CCCCN2CCC(Cc3ccc(Cl)c(Cl)c3)CC2)cc1 | SLC6A3 | transporter uptake, inhibitor | HEK293 | 1 µM | 62.6%
O=c1c(-c2ccc(O)cc2)coc2cc(O)ccc12 | USP51 | enzyme activity, inhibitor | – | 5 µM | 10%
O=C1NC(=S)C(=Cc2cn(-c3ccccc3)nc2-c2ccc(Br)cc2)S1 | CA12 | enzyme activity, inhibitor, absorbance | – | 0.1 µM | 11.1%
COc1ccc(S(N)(=O)=O)cc1C(=O)NCCCN1CCN(c2ccccc2OC)CC1 | DRD3 | enzyme activity, inhibitor | – | 10 µM | 21.6%
N#CC1CSc2[nH]c(=O)sc2C1c1cn(-c2ccccc2)nc1-c1ccc(Br)cc1 (stereo not shown) | CA12 | enzyme activity, inhibitor, absorbance | – | 1 µM | 61.5%
c1ccc(CCC2CCN(CCCn3nnnc3C(c3ccccc3)c3ccccc3)CC2)cc1 | SLC6A3 | transporter uptake, inhibitor | HEK293 | 1 µM | 68.3%
COc1cc(CNCCc2c[nH]c3ccccc23)cc(Cl)c1OCC(N)=O | DRD3 | enzyme activity, inhibitor | – | 10 µM | 39.6%
CNc1cc(Oc2cc(C(=O)Nc3cc(N4CCN(C)CC4)cc(C(F)(F)F)c3)ccc2C)ncn1 | Serine/threonine-protein kinase ATR (ATR, Homo sapiens, UniProt Q13535) | target engagement in cells, inhibitor, chemoproteomics | Huh-7 | 1 µM | -18%
CCOC(=O)C1CSc2[nH]c(=O)sc2C1c1cn(-c2ccccc2)nc1-c1ccc(C)cc1 (stereo not shown) | CA12 | enzyme activity, inhibitor, absorbance | – | 10 µM | 83.1%
NS(=O)(=O)c1ccc(CCNCc2cccc3ccccc23)cc1 | DRD3 | enzyme activity, inhibitor | – | 10 µM | 39.3%
CCOC(=O)C1CSc2[nH]c(=O)sc2C1c1cn(-c2ccccc2)nc1-c1ccc(Cl)cc1 (stereo not shown) | CA12 | enzyme activity, inhibitor, absorbance | – | 0.1 µM | 46.4%
O=C1CC(N2CCN(Cc3ccccc3)CC2)C(=O)N1c1ccc2c(c1)OCCO2 (stereo not shown) | DRD3 | enzyme activity, inhibitor | – | 10 µM | -26%

Structure (SMILES) | target | test | system | conditions | inhibition
c1ccc(CCCC2CCN(CCCn3nnnc3C(c3ccccc3)c3ccccc3)CC2)cc1 | SLC6A3 | transporter uptake, inhibitor | HEK293 | 1 µM | 30.4%
Cc1ccc(Nc2nccc(N(C)c3ccc4c(C)n(C)nc4c3)n2)cc1S(N)(=O)=O | Lyn | enzyme activity, inhibitor | – | 10 µM | 97%
O=C(c1ccccc1Cl)N1CCN(CCNc2cc(=O)oc3ccccc23)CC1 | DRD3 | enzyme activity, inhibitor | – | 10 µM | -5.2%
Nc1ncnc2c1ncn2[C@@H]1O[C@H](CO)C[C@H]1O | USP51 | enzyme activity, inhibitor | – | 5 µM | 24%
CCOC(=O)C1CSc2[nH]c(=O)sc2C1c1cn(-c2ccccc2)nc1-c1ccc(Br)cc1 (stereo not shown) | CA12 | enzyme activity, inhibitor, absorbance | – | 100 µM | 92.1%
Nc1cc[nH]c(=O)n1 | USP51 | enzyme activity, inhibitor | – | 5 µM | 27%
Fc1ccc(C(c2ccc(F)cc2)c2nnnn2CCCCN2CCC(CCCc3ccccc3)CC2)cc1 | SLC6A3 | transporter uptake, inhibitor | HEK293 | 1 µM | 53.4%
O=C(c1cccc(Cl)c1)N1CCN(CCNc2cc(=O)oc3ccccc23)CC1 | DRD3 | enzyme activity, inhibitor | – | 10 µM | -11.3%
CCCOC(=O)c1cc(O)c(O)c(O)c1 | USP51 | enzyme activity, inhibitor | – | 5 µM | 97%
Fc1ccc(C(c2ccc(F)cc2)c2nnnn2CCCCN2CCC(c3ccccc3)CC2)cc1 | SLC6A3 | transporter uptake, inhibitor | HEK293 | 1 µM | 94.6%
COc1ccccc1O | USP51 | enzyme activity, inhibitor | – | 5 µM | 0%
CC(O)c1ccc(-c2ccc(CNCCc3ccc(S(N)(=O)=O)cc3)o2)cc1 (stereo not shown) | DRD3 | enzyme activity, inhibitor | – | 10 µM | -9.5%
CCOC(=O)C1CSc2[nH]c(=O)sc2C1c1cn(-c2ccccc2)nc1-c1ccc(OC)cc1 (stereo not shown) | CA12 | enzyme activity, inhibitor, absorbance | – | 10 nM | 17.1%
Fc1ccc(C(c2ccc(F)cc2)c2nnnn2CCCN2CCC(CCCc3ccccc3)CC2)cc1 | SLC6A3 | transporter uptake, inhibitor | HEK293 | 1 µM | 33.1%
O=C(c1ccc(Cl)cc1)N(Cc1ccccc1)C1CCCCC1 | Peroxisome proliferator-activated receptor gamma (PPARG, Homo sapiens, UniProt P37231) | cell-free assay | – | 10 µM | 14.6%
Cc1ccccc1OCC(O)CN1CCN(CC(O)COc2ccccc2C)CC1 (stereo not shown) | DRD3 | enzyme activity, inhibitor | – | 10 µM | -12.1%
CNC(=O)c1cc(Oc2ccc(NC(=O)Nc3ccc(Cl)c(C(F)(F)F)c3)cc2)ccn1 | Lyn | enzyme activity, inhibitor | – | 10 µM | 95%
C=C1C[C@@]2(O)O[C@@]3(C[C@H]2C(C)C)[C@@H](C)CC[C@@H]13 | USP51 | enzyme activity, inhibitor | – | 5 µM | 11%
